A short description of series [1]: Volume of distribution at steady state in Sprague-Dawley rat at 0.5 mg/kg, iv. The series is classed as ADME, organism-based. Also on record: dose 0.5 mg/kg, route intravenous. To be noted: in vivo, read-out: Vdss. The method, boiled down: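 Male Sprague-Dawley rats dosed 0.5 mg/kg iv.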
The target of series [2] is T1, Free fatty acid receptor 2 (Homo sapiens) (UniProt O15552).
T1 sequence (whole entry): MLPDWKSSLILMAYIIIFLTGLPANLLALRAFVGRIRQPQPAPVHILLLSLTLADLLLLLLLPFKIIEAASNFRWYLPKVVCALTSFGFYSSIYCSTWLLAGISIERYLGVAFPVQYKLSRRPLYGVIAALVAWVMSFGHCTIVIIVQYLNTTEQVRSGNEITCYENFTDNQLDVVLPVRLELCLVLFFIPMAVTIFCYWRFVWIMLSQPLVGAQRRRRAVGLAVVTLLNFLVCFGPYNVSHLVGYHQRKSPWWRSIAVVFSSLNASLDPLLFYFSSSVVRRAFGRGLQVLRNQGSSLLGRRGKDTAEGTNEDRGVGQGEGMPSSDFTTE
Description: Agonist activity at human FFA2 receptor expressed in CHO cells assessed as inhibition of forskolin-induced cAMP production relative to acetate. The series is classed as functional, cell-based. In outline: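 Suspended cells, 10,000 per well, in Hank's balanced salt solution with 25 mM HEPES and 0.01% (w/v) BSA. Stimulated with forskolin (5 μM final) plus serially diluted test ligands, room temperature for 30 min. Antibody and lysis reagents then added, followed by overnight dark incubation with detection solution. Luminescence read (RLU). Efficacy expressed relative to acetate. Means of four experiments.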
For orientation: Cyclic AMP is a second messenger, typically raised through Gs and lowered through Gi signalling.

In series [3] the test system is Mus musculus. The series is described as follows: Reduction in plasma free fatty acid level in overnight fasted FFA2 knockout C57BL/6 mouse at 3 mg/kg, ip after 15 mins. Further details: dose 3 mg/kg. It counts as functional, organism-based. In outline: (§1)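 Male-unspecified C57BL6 mice, wild type or FFA2 knockout, fasted overnight. Given compound or vehicle (10% dimethyl acetamide, 10% ethanol, 30% propylene glycol, 50% saline) ip at 10 ml/kg. Tail blood sampled before and 15 minutes after injection. Plasma FFA measured by enzymatic kit. Ten animals per group; t test.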

In series [4] the test system is Mus musculus. The series is described as follows: Reduction in plasma free fatty acid level in overnight fasted wild type C57BL/6 mouse at 3 mg/kg, ip after 15 mins. The series is classed as functional, organism-based. Further details: dose 3 mg/kg. In outline: as §1
Series [5] concerns Mus musculus. The series is described as follows: Reduction in plasma free fatty acid level in overnight fasted FFA2 knockout C57BL/6 mouse at 20 mg/kg, ip after 15 mins. The series is classed as functional, organism-based. Also on record: dose 20 mg/kg. The method, boiled down:
as §1

For series [6], the target named is T2, Free fatty acid receptor 3 (Homo sapiens) (UniProt O14843).
T2 sequence (whole entry): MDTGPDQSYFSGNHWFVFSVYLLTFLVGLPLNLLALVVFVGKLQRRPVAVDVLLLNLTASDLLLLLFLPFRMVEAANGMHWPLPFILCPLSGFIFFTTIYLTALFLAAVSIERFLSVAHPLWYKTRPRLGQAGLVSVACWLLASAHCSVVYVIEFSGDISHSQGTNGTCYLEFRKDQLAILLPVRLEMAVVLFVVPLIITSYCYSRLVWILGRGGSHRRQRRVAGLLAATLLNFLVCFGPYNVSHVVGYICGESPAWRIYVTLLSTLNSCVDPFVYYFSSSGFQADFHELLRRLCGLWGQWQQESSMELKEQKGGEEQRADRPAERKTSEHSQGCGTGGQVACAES
The series is described as follows: Agonist activity at FFA3 receptor up to 30 uM. It counts as functional.

In series [7] the target is C-X-C chemokine receptor type 4 (Homo sapiens) (UniProt P61073). Description: Agonist activity at CXCR4 up to 30 uM. It counts as functional.

The structures appear in SMILES notation. Activity calls are given as the source filed them. The calls are words filed in the database; no cut-off is given here.

Sequence of C-X-C chemokine receptor type 4 (Homo sapiens) (P61073 whole entry): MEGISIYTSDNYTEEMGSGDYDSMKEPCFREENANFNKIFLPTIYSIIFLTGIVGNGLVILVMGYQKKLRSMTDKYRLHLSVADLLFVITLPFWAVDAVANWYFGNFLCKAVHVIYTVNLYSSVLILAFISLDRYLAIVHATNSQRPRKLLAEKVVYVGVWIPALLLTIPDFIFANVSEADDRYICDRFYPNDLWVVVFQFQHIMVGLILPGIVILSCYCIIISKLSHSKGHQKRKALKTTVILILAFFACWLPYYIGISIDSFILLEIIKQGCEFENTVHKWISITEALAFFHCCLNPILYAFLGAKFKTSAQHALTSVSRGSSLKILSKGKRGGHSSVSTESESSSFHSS

As for `CC(C)[C@H](C(=O)Nc1ncc(F)s1)c1ccc(Cl)cc1`, the Vd in series [1] worked out at 9.8 L/kg. Moreover, the Efficacy in series [2] came out at 103%. Moreover, the result (in the series with Mus musculus [3]; in series [6]; in series [7]) was inactive. The result in the series on Mus musculus [4] and in the series on Mus musculus [5] was Active.

The values are drawn from ChEMBL document CHEMBL1153229, “The first synthetic agonists of FFA2: Discovery and SAR of phenylacetamides as allosteric modulators” (Bioorg Med Chem Lett, 2010).
